Most compounds without a hit are left out; they make up all but 3.7% or so of the library.
Calpain2 inh: inhibitors of pig calpain II | purified calpain II, fluorogenic peptide substrate, 30 min | inhibition, % at 16 µM | 0.37% of 220,000 active | AID 1236;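 active = inhibition above about 50%, limit read from the data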
MDM2 E3 inh: inhibitors of human Mdm2 E3 ubiquitin ligase; Q00987; cell-based MDM2 ubiquitination luciferase reporter, 2 h; 0 = plate control, 100 = twice control, blank-subtracted; signal enhancement, % at 5 µM; 0.11% of 210,000 active;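 active = signal enhancement of 30% or more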;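 note: luminescence tracks abundance of the self-degrading MDM2-luciferase fusion protein; higher signal means inhibition of MDM2 E3 ligase activity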
Target sequence (Q00987 whole entry, looked up, the tested form may be a part): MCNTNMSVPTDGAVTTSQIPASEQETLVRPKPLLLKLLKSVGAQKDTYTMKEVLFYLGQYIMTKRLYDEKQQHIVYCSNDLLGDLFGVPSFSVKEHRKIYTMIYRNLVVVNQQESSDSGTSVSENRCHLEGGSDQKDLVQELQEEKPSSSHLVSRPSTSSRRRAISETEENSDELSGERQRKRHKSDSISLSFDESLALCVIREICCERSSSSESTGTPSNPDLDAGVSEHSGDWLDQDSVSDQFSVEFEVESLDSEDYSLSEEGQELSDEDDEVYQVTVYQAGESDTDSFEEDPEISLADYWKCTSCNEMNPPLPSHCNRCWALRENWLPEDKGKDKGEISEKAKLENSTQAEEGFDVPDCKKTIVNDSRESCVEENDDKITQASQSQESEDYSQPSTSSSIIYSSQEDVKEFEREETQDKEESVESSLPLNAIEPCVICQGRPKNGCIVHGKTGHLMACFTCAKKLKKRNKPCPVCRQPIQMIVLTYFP
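Buffer or medium: Cells held in DMEM | Assay system: Stable mammalian line carrying autodegrading MDM2–luciferase fusion reporter | Quantity: 2000 cells/well | Times: 4 h settle plus 2 h compound, 37 °C | Doses: One concentration, 5 µM, with 0.2% DMSO | Technique: Luminescence with SteadyLite reagent, 15 min at room temperature | Benchmarks: Plate controls and plate blanks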
PKD1 kinase inh: inhibitors of human PKD1 kinase | PKD1 kinase fluorescence polarization assay | AID 797 | 0.056% of 200,000 active | Q15139 | inhibition, % (test concentration not listed); in the data active = inhibition above about 50%
ROMK mod: modulates human ROMK potassium channel activity. P48048. Tet-inducible ROMK, thallium flux fluorescence; actives lie on both sides. B-score at 10 µM. 2% of 130,000 active;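 active = signal ratio slope over the read window, or its plate-corrected B-score, at least 3 SD from the plate mean, either direction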;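 note: B-score of the F/F0 ratio slope over 7 to 12 s after thallium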
Arbovirus inh: blocks arbovirus infection; arbovirus infection cell-based antiviral screen; inhibition, % at 10 µM; 0.37% of 200,000 active; in the data active = inhibition above about 30%
KCC2 mod: modulates chloride dependent transport by human KCC2; Q9H2X9; KCC2 cells, thallium flux FluoZin-2 fluorescence; B-score of Tl+ flux slope (higher = more flux/activation; lower = inhibition) at 10 µM; AID 1456; 2.2% of 190,000 active;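 active = thallium flux slope and its plate-corrected score both differing from the plate sample mean at a set confidence after two filtering rounds, in either direction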;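 note: slope of fluorescence scaled to starting intensity during 10 to 20 s after thallium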
KCC2 sec1: confirmation of human KCC2 transport modulators | HEK293-KCC2, thallium flux, FluoZin2 fluorescence; active compounds read high | AID 1713 | normalised thallium flux (F/F0 slope) at 10 µM | shares compounds with KCC2 mod | 15% of 3,700 active;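 active = thallium flux slope above the same plate's solvent-only control mean plus 3 SD; inconclusive = the two replicate wells disagree; inactive = no significant difference from solvent-only control wells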
KCC2 bumet counter: bumetanide-insensitive thallium flux in KCC2 cells with ouabain, counter-screen | shares compounds with KCC2 mod | HEK293-KCC2 + bumetanide/ouabain, thallium flux FluoZin2; active compounds read high | normalized thallium flux at 10 µM | 49% of 3,700 active;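 active = thallium entry rate above the same plate's blocked-transporter control wells by more than 3 SD; inconclusive = the two repeat wells disagree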;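 note: raw slope of fluorescence over initial fluorescence between 10 and 20 s after thallium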
KCC2 sec2: confirmation of human KCC2 transport modulators; shares compounds with KCC2 mod; HEK293-KCC2, thallium flux FluoZin2 fluorescence; actives lie on both sides; F/F0 rise rate, 10–20 s post-thallium; normalized thallium flux at 10 µM; 23% of 3,700 active; AID 1715;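 active = thallium flux slope more than 3 SD above or below the plate's solvent-only control mean, mostly below; inconclusive = the two repeat wells disagreed; inactive = no significant shift from solvent-only controls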;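 note: raw slope with 0.1% DMSO as baseline and bumetanide as block control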
HEK293 Tl flux: parental HEK flux effect, counter-screen | shares compounds with KCC2 mod | thallium flux rate (normalised fluorescence) at 10 µM | HEK293 parental cells, thallium flux FluoZin2, ouabain; baseline-ratio fluorescence slope, 10–20 s after thallium | 46% of 3,700 active;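 active = thallium flux rate significantly above the same plate's solvent-only control wells, beyond their mean plus 3 SD; inconclusive = the two replicate wells gave conflicting results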
KCC2 ouabain: KCC2 (human) modulation, ouabain retest; shares compounds with KCC2 mod; HEK293-KCC2, thallium flux FluoZin2 fluorescence; bidirectional: low = inhibitor, high = activator; raw Tl+ flux slope (below DMSO = inhibition, above = activation) at 10 µM; 48% of 3,700 active; AID 1717;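 active = thallium flux slope beyond 3 SD from same-plate DMSO control mean in most replicates, usually higher, sometimes lower; inconclusive = repeat tests gave conflicting results; inactive = no significant difference from controls in most replicates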;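 note: slope of initial-normalized fluorescence between seconds 10 and 20 after thallium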
HEK counter2: acts in parental HEK cells, second KCC2 counter-screen; shares compounds with KCC2 mod; HEK293 parental, thallium flux FluoZin-2 fluorescence slope; thallium flux slope at 10 µM; 33% of 3,700 active; AID 1718;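 active = thallium flux slope above the same plate's solvent-control mean plus 3 SD in both duplicate wells; inconclusive = duplicate wells that disagreed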;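 note: run without ouabain in cells lacking the KCC2 cotransporter; slope of fluorescence scaled to its starting value between 10 and 20 s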
* marks the source's active call; other numbers are inactive results; ? = inconclusive; nt = no result given.

SMILES	Calpain2 inh	MDM2 E3 inh	PKD1 kinase inh	ROMK mod	Arbovirus inh	KCC2 mod	KCC2 sec1	KCC2 bumet counter	KCC2 sec2	HEK293 Tl flux	KCC2 ouabain	HEK counter2
Cc1onc(-c2ccccc2)c1C(=O)NC(=S)NNC(=O)c1ccco1	-19.3	-12.7	nt	nt	nt	6.64*	0.0183	0.0141*	0.0299	0.0142*	0.0207	0.0155*
Cc1nc2ccccc2nc1NS(=O)(=O)c1ccc(N)cc1	5.8	-5.9	nt	nt	nt	1.72	nt	nt	nt	nt	nt	nt
CCC(C)(C)n1nnnc1C(c1ccc2ncccc2c1)N1CCN(c2nc3ccccc3s2)CC1 (stereo unspecified)	-175.9	11.9	0.1	nt	-20.5	nt	0.00845	0.00617	0.0312	0.00702	0.0157*	0.0109
Cc1cnc(NC(=O)CSC(=S)N2CCOCC2)s1	-5.7	-7.9	0.4	0.328	-2.7	0.0425	nt	nt	nt	nt	nt	nt
CSCCC(NC(=O)c1ccc([N+](=O)[O-])cc1Cl)C(=O)OCC(=O)NCCCc1ccccc1 (stereo unspecified)	5.1	21.6	-8.6	-0.446	-5.2	-4.28*	0.00556	?	0.0263*	0.00713	?	0.01
COC(=O)C1CCN(C(=O)CCCOc2ccccc2)CC1	16.9	-45.0	0.9	nt	16.4	-0.204	nt	nt	nt	nt	nt	nt
CSc1sc(C(=O)NNC(C)=O)c2c1C=CCC2	-7.0	-13.1	nt	nt	nt	0.823	nt	nt	nt	nt	nt	nt
COc1ccccc1-c1ccc(=O)n(CC(=O)NCc2ccc3c(c2)OCO3)n1	-14.5	-10.8	1.0	nt	-2.9	-3.69*	0.00772	0.00918*	0.0319	?	0.0156*	0.0109
CCC(C(=O)NC(C)CCc1ccco1)n1nc(C)n2c(cc3occc32)c1=O (stereo unspecified)	2.5	-7.5	-0.6	nt	-10.4	-1.12	nt	nt	nt	nt	nt	nt
Cc1[nH]c2ccccc2c1Cc1n[nH]c(=S)n1C	-12.6	nt	2.2	nt	3.3	-6.37*	0.0098	0.0059	0.0237*	0.00751	0.0109*	0.0116
C=CCn1c(SCC#N)nnc1-c1ccc2ncccc2c1	-17.6	-17.6	nt	-0.0104	nt	-0.0164	nt	nt	nt	nt	nt	nt
CN(C)CCNC(=O)NC(=O)c1ccc(Cl)cc1	-13.2	-4.8	-4.7	0.195	-0.9	-0.134	nt	nt	nt	nt	nt	nt
Cc1ccc(NS(=O)(=O)c2cc(NC(=O)c3ccc4c(c3)NC(=O)CS4)ccc2Cl)c(C)c1	-103.4	-18.8	4.5	-0.654	-13.5	-1.05	nt	nt	nt	nt	nt	nt
CCOC(=O)c1cc(CC)sc1NC(=O)c1cc(OCC)c(OCC)c(OCC)c1	-91.9	-9.5	2.4	nt	4.4	-0.00576	nt	nt	nt	nt	nt	nt
CCOC(=O)CNC(=O)c1ccc2[nH]c3ccccc3c2c1	-217.8	-12.1	4.6	0.219	-5.6	-1.84	nt	nt	nt	nt	nt	nt
O=c1c2cc(N3CCOCC3)ccc2[nH]c(=S)n1CCCN1CCCCCC1	-416.7	-17.8	10.8	-0.847	1.2	0.43	nt	nt	nt	nt	nt	nt
S=c1[nH]nc(-c2ccc(Cl)cc2)n1/N=C/c1ccco1	-1.7	-7.1	nt	nt	nt	21.1*	0.00703	0.029*	?	0.0221*	0.0325*	0.0203*
Cn1c(/C(C#N)=C/C2CC=CCC2)nc2ccccc21 (stereo unspecified)	11.0	-4.2	1.5	nt	7.8	-1.99	nt	nt	nt	nt	nt	nt
COc1ccccc1Nc1nnc(SCc2nnc(-c3cc(OC)c(OC)c(OC)c3)o2)s1	7.8	6.4	-4.2	-0.831	-4.4	-1.83	nt	nt	nt	nt	nt	nt
C/C(=N\NC(=S)NC(C)C)c1ccccc1	12.0	nt	nt	nt	nt	5.76*	?	0.0204*	0.0283	0.00945*	0.0459*	?
Cc1ccc(NC(=O)CSc2ccc(-c3ccco3)nn2)cc1	-75.3	17.2	-5.9	nt	-0.1	-3.3*	0.0178	0.00524	0.022*	0.00764	0.0134	0.0102
Cn1cnc2c1c(=O)[nH]c(=O)n2C	-13.9	-1.4	nt	nt	nt	-0.363	0.00605	0.00503	0.0295	0.00771	0.0202	0.0107
COc1cc2cc(Oc3ccc4ccc(=O)oc4c3)c(=O)oc2cc1OC(=O)/C=C/c1ccccc1	-82.8	-5.9	nt	nt	nt	0.482	nt	nt	nt	nt	nt	nt
Cc1ccc(-n2nc(C)cc2N)c(C)c1	9.5	0.8	1.0	0.0721	7.1	0.946	nt	nt	nt	nt	nt	nt
Cc1ccc(S(=O)(=O)N(Cc2cc3cccc(C)c3[nH]c2=O)c2ccccc2)cc1	9.7	nt	14.2	-0.465	-20.4	0.903	nt	nt	nt	nt	nt	nt
SMILES	Calpain2 inh	MDM2 E3 inh	PKD1 kinase inh	ROMK mod	Arbovirus inh	KCC2 mod	KCC2 sec1	KCC2 bumet counter	KCC2 sec2	HEK293 Tl flux	KCC2 ouabain	HEK counter2
Cn1c(Cc2c[nH]c3ccccc23)n[nH]c1=S	-5.2	4.1	-7.1	0.163	0.7	nt	0.00633	0.00611	0.0278	?	?	0.00923
S=c1[nH]nc(-c2ccco2)n1/N=C/C=C/c1ccccc1	-16.5	-6.5	-9.2	1.07	6.9	7.01*	0.0179	0.0331*	0.0346	0.0157*	0.0213	0.0179*
Cc1ccc(Nc2ncc3c(n2)CC(C)(C)CC3=O)cc1	-12.3	-8.8	1.4	0.199	-0.1	-0.504	nt	nt	nt	nt	nt	nt
N/C(=N\OC(=O)c1ccc(Cl)cc1)c1[nH]ncc1Br	-10.9	-51.9	nt	-0.0444	nt	0.798	nt	nt	nt	nt	nt	nt
COc1ccccc1NC(=O)CN1C(=O)NC(CC(C)C)C1=O (stereo unspecified)	8.0	3.1	-5.3	nt	7.7	-5*	0.0112	0.00715	0.0348	0.00411	0.0201	0.0115
Cn1c(=O)c2c(nc(NCCOc3ccc(F)cc3)n2C)n(C)c1=O	31.5	-6.1	-15.9	0.855	2.9	-1.3	nt	nt	nt	nt	nt	nt
O=C(Nc1ccc(Cl)cc1)Nc1ccccc1C(=O)O	-24.6	-70.9	2.0	1.17	7.4	-0.88	nt	nt	nt	nt	nt	nt
CCOCCCNC(=O)/C(C#N)=C/c1cc(Br)c(O)c(Br)c1	-2.9	-4.8	nt	nt	nt	-4.01*	0.00726	0.00398	0.0294	0.00694	0.017	0.00962

Screening results (PubChem BioAssay)
